Test results from ChEMBL document CHEMBL5058577, “EUbOPEN Chemogenomics Library 2 (Multiplex)” (2022).

Tested on: Fibroblast
Assay: Multiplex assay against human fibroblast
Format: toxicity, cell-based
Procedure, shortened: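 Imaging took place on a CQ1 microscope at 37°C and 5% CO2 once compound had been added to live cells stained at seeding with Hoechst33342, BioTracker Green Microtubule Cytoskeleton Dye, MitoTracker Red and Annexin V Alexa Fluor 680. CellPathfinder machine-learning gating classed cells as Hoechst high-intensity objects or normal cells, classed normal cells as having healthy, pyknosed or fragmented nuclei, and classed pyknosed cells as mitotic or apoptotic. Tubulin, mitochondrial-mass and membrane-permeability phenotypes are per cents of the healthy-nucleus cells.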

[1] = 12 h, 1 µM, compound concentration 1 uM, replicate 1
[2] = 12 h, 1 µM, compound concentration 1 uM, replicate 2
[3] = 12 h, 10 µM, compound concentration 10 uM, replicate 1
[4] = 12 h, 10 µM, compound concentration 10 uM, replicate 2
[5] = 24 h, 1 µM, compound concentration 1 uM, replicate 1
[6] = 24 h, 1 µM, compound concentration 1 uM, replicate 2
[7] = 24 h, 10 µM, compound concentration 10 uM, replicate 1
[8] = 24 h, 10 µM, compound concentration 10 uM, replicate 2
[9] = 48 h, 1 µM, compound concentration 1 uM, replicate 1
[10] = 48 h, 1 µM, compound concentration 1 uM, replicate 2
[11] = 48 h, 10 µM, compound concentration 10 uM, replicate 1
[12] = 48 h, 10 µM, compound concentration 10 uM, replicate 2

Compound: O=C(O)CCC/C=C\CC1C(O)CC(O)C1/C=C/C(O)COc1cccc(Cl)c1 (centres undefined) [CLOPROSTENOL]
- Population Apoptotic (%) [1]: 41%
- Population Fragmented Nuclei (%) [1]: 15%
- Population Healthy Nuclei (%) [1]: 68%
- Population Hoechst High Intensity Objects (%) [1]: 0%
- Population Membrane Permeable-Phenotype (%) [1]: 0%
- Population Mitochondria Different-Phenotype (%) [1]: 2%
- Population Mitotic Cells (%) [1]: 58%
- Population Normal (%) [1]: 100%
- Population Pyknosed Nuclei (%) [1]: 15%
- Population Tubulin-Different-Phenotype (%) [1]: 22%
- Total Cell Count [1]: 153
- Population Apoptotic (%) [2]: 20%
- Population Fragmented Nuclei (%) [2]: 22%
- Population Healthy Nuclei (%) [2]: 52%
- Population Hoechst High Intensity Objects (%) [2]: 2%
- Population Membrane Permeable-Phenotype (%) [2]: 8%
- Population Mitotic Cells (%) [2]: 80%
- Population Normal (%) [2]: 97%
- Population Pyknosed Nuclei (%) [2]: 25%
- Population Tubulin-Different-Phenotype (%) [2]: 52%
- Total Cell Count [2]: 141
- Population Apoptotic (%) [3]: 38%
- Population Fragmented Nuclei (%) [3]: 23%
- Population Healthy Nuclei (%) [3]: 58%
- Population Hoechst High Intensity Objects (%) [3]: 12%
- Population Membrane Permeable-Phenotype (%) [3]: 0%
- Population Mitochondria Different-Phenotype (%) [3]: 4%
- Population Mitotic Cells (%) [3]: 61%
- Population Normal (%) [3]: 87%
- Population Pyknosed Nuclei (%) [3]: 18%
- Population Tubulin-Different-Phenotype (%) [3]: 31%
- Total Cell Count [3]: 212
- Population Apoptotic (%) [4]: 23%
- Population Healthy Nuclei (%) [4]: 43%
- Population Hoechst High Intensity Objects (%) [4]: 4%
- Population Membrane Permeable-Phenotype (%) [4]: 11%
- Population Mitochondria Different-Phenotype (%) [4]: 9%
- Population Mitotic Cells (%) [4]: 76%
- Population Normal (%) [4]: 95%
- Population Pyknosed Nuclei (%) [4]: 34%
- Population Tubulin-Different-Phenotype (%) [4]: 53%
- Total Cell Count [4]: 105
- Population Apoptotic (%) [5]: 41%
- Population Fragmented Nuclei (%) [5]: 19%
- Population Healthy Nuclei (%) [5]: 62%
- Population Hoechst High Intensity Objects (%) [5]: 0%
- Population Membrane Permeable-Phenotype (%) [5]: 1%
- Population Mitochondria Different-Phenotype (%) [5]: 3%
- Population Mitotic Cells (%) [5]: 58%
- Population Normal (%) [5]: 99%
- Population Pyknosed Nuclei (%) [5]: 18%
- Population Tubulin-Different-Phenotype (%) [5]: 26%
- Total Cell Count [5]: 161
- Population Apoptotic (%) [6]: 18%
- Population Fragmented Nuclei (%) [6]: 27%
- Population Healthy Nuclei (%) [6]: 49%
- Population Hoechst High Intensity Objects (%) [6]: 3%
- Population Membrane Permeable-Phenotype (%) [6]: 7%
- Population Mitochondria Different-Phenotype (%) [6]: 5%
- Population Mitotic Cells (%) [6]: 81%
- Population Normal (%) [6]: 96%
- Population Pyknosed Nuclei (%) [6]: 23%
- Population Tubulin-Different-Phenotype (%) [6]: 53%
- Total Cell Count [6]: 144
- Population Apoptotic (%) [7]: 41%
- Population Fragmented Nuclei (%) [7]: 24%
- Population Healthy Nuclei (%) [7]: 57%
- Population Hoechst High Intensity Objects (%) [7]: 12%
- Population Membrane Permeable-Phenotype (%) [7]: 2%
- Population Mitochondria Different-Phenotype (%) [7]: 3%
- Population Mitotic Cells (%) [7]: 58%
- Population Normal (%) [7]: 87%
- Population Pyknosed Nuclei (%) [7]: 18%
- Population Tubulin-Different-Phenotype (%) [7]: 24%
- Total Cell Count [7]: 218
- Population Apoptotic (%) [8]: 59%
- Population Fragmented Nuclei (%) [8]: 28%
- Population Healthy Nuclei (%) [8]: 50%
- Population Hoechst High Intensity Objects (%) [8]: 3%
- Population Membrane Permeable-Phenotype (%) [8]: 7%
- Population Mitotic Cells (%) [8]: 40%
- Population Normal (%) [8]: 96%
- Population Pyknosed Nuclei (%) [8]: 21%
- Population Tubulin-Different-Phenotype (%) [8]: 57%
- Total Cell Count [8]: 107
- Population Apoptotic (%) [9]: 65%
- Population Fragmented Nuclei (%) [9]: 21%
- Population Healthy Nuclei (%) [9]: 59%
- Population Hoechst High Intensity Objects (%) [9]: 2%
- Population Membrane Permeable-Phenotype (%) [9]: 2%
- Population Mitochondria Different-Phenotype (%) [9]: 2%
- Population Mitotic Cells (%) [9]: 34%
- Population Normal (%) [9]: 97%
- Population Pyknosed Nuclei (%) [9]: 19%
- Population Tubulin-Different-Phenotype (%) [9]: 25%
- Total Cell Count [9]: 156
- Population Apoptotic (%) [10]: 36%
- Population Fragmented Nuclei (%) [10]: 37%
- Population Healthy Nuclei (%) [10]: 43%
- Population Hoechst High Intensity Objects (%) [10]: 3%
- Population Membrane Permeable-Phenotype (%) [10]: 12%
- Population Mitochondria Different-Phenotype (%) [10]: 10%
- Population Mitotic Cells (%) [10]: 64%
- Population Normal (%) [10]: 96%
- Population Pyknosed Nuclei (%) [10]: 18%
- Population Tubulin-Different-Phenotype (%) [10]: 63%
- Total Cell Count [10]: 137
- Population Apoptotic (%) [11]: 46%
- Population Fragmented Nuclei (%) [11]: 25%
- Population Healthy Nuclei (%) [11]: 57%
- Population Hoechst High Intensity Objects (%) [11]: 13%
- Population Membrane Permeable-Phenotype (%) [11]: 0%
- Population Mitochondria Different-Phenotype (%) [11]: 2%
- Population Mitotic Cells (%) [11]: 53%
- Population Normal (%) [11]: 86%
- Population Pyknosed Nuclei (%) [11]: 16%
- Population Tubulin-Different-Phenotype (%) [11]: 30%
- Total Cell Count [11]: 205
- Population Apoptotic (%) [12]: 55%
- Population Fragmented Nuclei (%) [12]: 41%
- Population Healthy Nuclei (%) [12]: 49%
- Population Hoechst High Intensity Objects (%) [12]: 8%
- Population Membrane Permeable-Phenotype (%) [12]: 4%
- Population Mitochondria Different-Phenotype (%) [12]: 4%
- Population Mitotic Cells (%) [12]: 44%
- Population Normal (%) [12]: 91%
- Population Pyknosed Nuclei (%) [12]: 9%
- Population Tubulin-Different-Phenotype (%) [12]: 61%
- Total Cell Count [12]: 108
